Results on two molecules are retold here after ChEMBL document CHEMBL1123277, “Reactive 5'-substituted thymidine derivatives as potential inhibitors of nucleotide biosynthesis” (J Med Chem, 1986).

The nature of series [1]: Half-life is estimated by TLC. The format is ADME. The method, boiled down: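 Reactivity toward thiol was measured at pH 7. A 0.25–0.5% solution of compound in MeOH was mixed 1:1 with 1% mercaptoethanol in pH 7 buffer. Loss of alkylating activity was followed by TLC with 4-(4-nitrobenzyl)pyridine spray, and the half-life was estimated from this.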
Series [2] has as its system L1210. Kind of series: Compound was tested for the cytotoxic concentration that produces 50% inhibition of L1210 cells. The format is functional, cell-based. The conditions noted are these: Mus musculus, read-out: I50.
For another series, the system named is P388. Kind of series: Compound was tested in vivo in […] murine leukemia cells in mice at dose of 200 mg/kg. As to conditions: Mus musculus. It counts as functional.
Another series relates to HEp-2. Kind of series: Compound was tested for the cytotoxic concentration that produces 50% inhibition of cloning of H.Ep.-2 cells. The conditions noted are these: Homo sapiens, read-out: I50. It counts as functional, cell-based.
Series [3] concerns L1210. Kind of series: Compound was tested for the cytotoxic concentration that produces 50% inhibition of L1210 cells. It counts as functional, cell-based. As to conditions: Mus musculus, read-out: I50.

Molecules are shown by their SMILES.

In the case of `Cc1cn(C2CC(O)C(CNC(=O)CCl)O2)c(=O)[nH]c1=O` (stereo not given), in series [1], the half-life (commonly the time in which the quantity being followed falls by half) is 3 h. Further, the IC50 was 130 µM in the series with L1210 [2] and 25 µM in the series on HEp-2. Further, the ILS (usually the gain in survival time of treated over control animals, in per cent) at 200 mg/kg in the series with P388 amounted to 9%.

As to `Cc1cn(C2CC(O)C(CN(C)C(=O)CCl)O2)c(=O)[nH]c1=O` (stereo not given), in the series on L1210 [3], the IC50 is greater than 120 µM.
